pEC50: −log10 of the molar value.
Tested on: Vesicular stomatitis Indiana virus
Assay: Antiviral activity against clinical isolate Vesicular stomatitis Indiana virus infected in african green monkey Vero 76 cells assessed as reduction of virus-induced plaque formation after 2 days using crystal violet staining
Format: functional, organism-based
Conditions: 48 h

Q: With `Clc1c2ncccc2cc2nccnc12` as the compound, how does the pEC50 read?
A: < 4.05

Q: With `CCOC(=O)C(C)c1nc2c(Cl)c3ncccc3cc2[nH]c1=O` (stereo not given) as the compound, how does the pEC50 read?
A: < 4.00

Q: With `Clc1ccc(-c2nc3cc4cccnc4cc3[nH]2)cc1Cl` as the compound, how does the pEC50 read?
A: < 4.00

Q: With `Nc1ccc(-c2nc3cc4cccnc4c(Cl)c3[nH]2)cc1` as the compound, how does the pEC50 read?
A: < 4.00

Q: With `Clc1c2ncccc2cc2ncc(-c3ccccc3)nc12` as the compound, how does the pEC50 read?
A: < 4.00

Tested on: not listed separately
Assay: Cytotoxicity against african green monkey Vero 76 cells after 48 to 96 hrs by crystal violet staining
Format: cell-based
Conditions: chlorocebus sabaeus
Summary of the method: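 Vero-76 cells were seeded at 4×10^5 cells/mL in D-MEM with L-glutamine, kanamycin and 10% FBS, then exposed to serial compound dilutions at 37 °C, 5% CO2 for 48–96 h. Viability was read by crystal violet staining. 50% cytotoxic concentration by linear regression relative to untreated controls; mean of three independent determinations.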

Q: Which CC50 does the source give for `Clc1c2ncccc2cc2nccnc12` here?
A: 90 µM

Q: For `CCOC(=O)C(C)c1nc2c(Cl)c3ncccc3cc2[nH]c1=O` (stereo not given), which CC50 is on record?
A: > 100 µM

Q: For `Clc1ccc(-c2nc3cc4cccnc4cc3[nH]2)cc1Cl`, which CC50 is on record?
A: > 100 µM

Q: With `Nc1ccc(-c2nc3cc4cccnc4c(Cl)c3[nH]2)cc1` as the compound, how does the CC50 read?
A: > 100 µM

Q: For `Clc1c2ncccc2cc2ncc(-c3ccccc3)nc12`, which CC50 is on record?
A: > 100 µM

Tested on: Yellow fever virus
Assay: Antiviral activity against Yellow fever virus 17D Stamaril Pasteur J07B01 infected in hamster BHK21 cells assessed as inhibition of virus-induced cytopathogenicity after 3 to 4 days by MTT assay
Format: functional, cell-based
Conditions: Stamaril Pasteur J07B01, BHK-21
Summary of the method: (§1)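 Host cells were seeded in 96-well plates at 3×10^4 cells/well (MDBK) or 5×10^4 cells/well (BHK-21) and grown to confluent monolayers overnight. They were infected at m.o.i. 0.01 in maintenance MEM with 0.5% inactivated FBS. Serial compound dilutions were added after 1 h. Viability was read by MTT after 3–4 days at 37 °C. EC50 was taken by linear regression against untreated controls. Mean of three determinations.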

Q: With `Clc1c2ncccc2cc2nccnc12` as the compound, how does the pEC50 read?
A: < 4.15

Q: With `CCOC(=O)C(C)c1nc2c(Cl)c3ncccc3cc2[nH]c1=O` (stereo not given) as the compound, how does the pEC50 read?
A: 4.30

Q: With `Clc1ccc(-c2nc3cc4cccnc4cc3[nH]2)cc1Cl` as the compound, how does the pEC50 read?
A: < 4.00

Q: With `Nc1ccc(-c2nc3cc4cccnc4c(Cl)c3[nH]2)cc1` as the compound, how does the pEC50 read?
A: < 4.38

Q: With `Clc1c2ncccc2cc2ncc(-c3ccccc3)nc12` as the compound, how does the pEC50 read?
A: < 4.00

Tested on: Reovirus sp.
Assay: Antiviral activity against Reovirus type-1 3651 infected in hamster BHK21 cells assessed as inhibition of virus-induced cytopathogenicity after 3 to 4 days by MTT assay
Format: functional, organism-based
Conditions: Reovirus sp., 3651, BHK-21
Summary of the method: as §1

Q: With `Clc1c2ncccc2cc2nccnc12` as the compound, how does the pEC50 read?
A: < 4.15

Q: With `CCOC(=O)C(C)c1nc2c(Cl)c3ncccc3cc2[nH]c1=O` (stereo not given) as the compound, how does the pEC50 read?
A: < 4.12

Q: With `Clc1ccc(-c2nc3cc4cccnc4cc3[nH]2)cc1Cl` as the compound, how does the pEC50 read?
A: < 4.00

Q: With `Nc1ccc(-c2nc3cc4cccnc4c(Cl)c3[nH]2)cc1` as the compound, how does the pEC50 read?
A: < 4.38

Q: With `Clc1c2ncccc2cc2ncc(-c3ccccc3)nc12` as the compound, how does the pEC50 read?
A: < 4.00

Tested on: not listed separately
Assay: Antiviral activity against Vaccinia virus Lister Elstree infected in african green monkey Vero 76 cells assessed as reduction of virus-induced plaque formation after 3 days using crystal violet staining
Format: functional, cell-based
Conditions: 72 h

Q: With `Clc1c2ncccc2cc2nccnc12` as the compound, how does the pEC50 read?
A: 4.24

Q: With `CCOC(=O)C(C)c1nc2c(Cl)c3ncccc3cc2[nH]c1=O` (stereo not given) as the compound, how does the pEC50 read?
A: < 4.00

Q: With `Clc1ccc(-c2nc3cc4cccnc4cc3[nH]2)cc1Cl` as the compound, how does the pEC50 read?
A: < 4.00

Q: With `Nc1ccc(-c2nc3cc4cccnc4c(Cl)c3[nH]2)cc1` as the compound, how does the pEC50 read?
A: < 4.00

Q: With `Clc1c2ncccc2cc2ncc(-c3ccccc3)nc12` as the compound, how does the pEC50 read?
A: < 4.00

Tested on: not listed separately
Assay: Cytotoxicity against BHK21 cells after 48 to 96 hrs by MTT assay
Format: cell-based, Mesocricetus auratus, BHK-21
Conditions: hamster
Summary of the method: (§2)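 MDBK seeded at 6×10^5 and BHK at 1×10^6 cells/mL in MEM-Earle's with L-glutamine, 1 mM pyruvate, kanamycin, plus 10% horse serum (MDBK) or 10% FBS (BHK). Cells were grown at 37 °C, 5% CO2 with serial compound dilutions (DMSO stocks diluted in medium). Viability by MTT after 48–96 h. CC50 was taken by linear regression versus untreated controls; three independent determinations.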

Q: Which CC50 does the source give for `Clc1c2ncccc2cc2nccnc12` here?
A: 70 µM

Q: Which CC50 does the source give for `CCOC(=O)C(C)c1nc2c(Cl)c3ncccc3cc2[nH]c1=O` (stereo not given) here?
A: 75 µM

Q: For `Clc1ccc(-c2nc3cc4cccnc4cc3[nH]2)cc1Cl`, which CC50 is on record?
A: > 100 µM

Q: Which CC50 does the source give for `Nc1ccc(-c2nc3cc4cccnc4c(Cl)c3[nH]2)cc1` here?
A: 42 µM

Q: Which CC50 does the source give for `Clc1c2ncccc2cc2ncc(-c3ccccc3)nc12` here?
A: > 100 µM

Tested on: Coxsackievirus B5
Assay: Antiviral activity against Human coxsackievirus B5 Ohio-1 infected in african green monkey Vero 76 cells assessed as reduction of virus-induced plaque formation after 3 days using crystal violet staining
Format: functional, organism-based
Conditions: Enterovirus B, Ohio-1, Vero, 72 h

Q: With `Clc1c2ncccc2cc2nccnc12` as the compound, how does the pEC50 read?
A: 4.30

Q: With `CCOC(=O)C(C)c1nc2c(Cl)c3ncccc3cc2[nH]c1=O` (stereo not given) as the compound, how does the pEC50 read?
A: < 4.00

Q: With `Clc1ccc(-c2nc3cc4cccnc4cc3[nH]2)cc1Cl` as the compound, how does the pEC50 read?
A: < 4.00

Q: With `Nc1ccc(-c2nc3cc4cccnc4c(Cl)c3[nH]2)cc1` as the compound, how does the pEC50 read?
A: 4.11

Q: With `Clc1c2ncccc2cc2ncc(-c3ccccc3)nc12` as the compound, how does the pEC50 read?
A: < 4.00

Tested on: not listed separately
Assay: Antiviral activity against Bovine viral diarrhea virus 1-NADL infected in MDBK cells assessed as inhibition of virus-induced cytopathogenicity after 3 to 4 days by MTT assay
Format: functional, cell-based
Conditions: Bovine viral diarrhea virus isolates and strains
Summary of the method: as §1

Q: With `Clc1c2ncccc2cc2nccnc12` as the compound, how does the pEC50 read?
A: < 5.19

Q: With `CCOC(=O)C(C)c1nc2c(Cl)c3ncccc3cc2[nH]c1=O` (stereo not given) as the compound, how does the pEC50 read?
A: 5.00

Q: With `Clc1ccc(-c2nc3cc4cccnc4cc3[nH]2)cc1Cl` as the compound, how does the pEC50 read?
A: < 4.00

Q: With `Nc1ccc(-c2nc3cc4cccnc4c(Cl)c3[nH]2)cc1` as the compound, how does the pEC50 read?
A: 5.00

Q: With `Clc1c2ncccc2cc2ncc(-c3ccccc3)nc12` as the compound, how does the pEC50 read?
A: 4.74

Tested on: Human orthopneumovirus
Assay: Antiviral activity against Human respiratory syncytial virus A2 infected in african green monkey Vero 76 cells assessed as reduction of virus-induced plaque formation after 5 days using crystal violet staining
Format: functional, organism-based
Conditions: 120 h

Q: With `Clc1c2ncccc2cc2nccnc12` as the compound, how does the pEC50 read?
A: < 4.05

Q: With `CCOC(=O)C(C)c1nc2c(Cl)c3ncccc3cc2[nH]c1=O` (stereo not given) as the compound, how does the pEC50 read?
A: 4.21

Q: With `Clc1ccc(-c2nc3cc4cccnc4cc3[nH]2)cc1Cl` as the compound, how does the pEC50 read?
A: < 4.00

Q: With `Nc1ccc(-c2nc3cc4cccnc4c(Cl)c3[nH]2)cc1` as the compound, how does the pEC50 read?
A: < 4.00

Q: With `Clc1c2ncccc2cc2ncc(-c3ccccc3)nc12` as the compound, how does the pEC50 read?
A: < 4.00

Tested on: not listed separately
Assay: Cytotoxicity against MDBK cells after 48 to 96 hrs by MTT assay
Format: cell-based, Bos taurus
Conditions: cattle
Summary of the method: as §2

Q: For `Clc1c2ncccc2cc2nccnc12`, which CC50 is on record?
A: 6.5 µM

Q: Which CC50 does the source give for `CCOC(=O)C(C)c1nc2c(Cl)c3ncccc3cc2[nH]c1=O` (stereo not given) here?
A: > 100 µM

Q: Which CC50 does the source give for `Clc1ccc(-c2nc3cc4cccnc4cc3[nH]2)cc1Cl` here?
A: > 100 µM

Q: For `Nc1ccc(-c2nc3cc4cccnc4c(Cl)c3[nH]2)cc1`, which CC50 is on record?
A: 45 µM

Q: For `Clc1c2ncccc2cc2ncc(-c3ccccc3)nc12`, which CC50 is on record?
A: > 100 µM

Tested on: Poliovirus 1
Assay: Antiviral activity against Human poliovirus 1 strain Sabin Chat infected in african green monkey Vero 76 cells assessed as virus-induced reduction of plaque formation after 2 days using crystal violet staining
Format: functional, cell-based
Conditions: Enterovirus C, 48 h

Q: With `Clc1c2ncccc2cc2nccnc12` as the compound, how does the pEC50 read?
A: < 4.05

Q: With `CCOC(=O)C(C)c1nc2c(Cl)c3ncccc3cc2[nH]c1=O` (stereo not given) as the compound, how does the pEC50 read?
A: < 4.00

Q: With `Clc1ccc(-c2nc3cc4cccnc4cc3[nH]2)cc1Cl` as the compound, how does the pEC50 read?
A: < 4.00

Q: With `Nc1ccc(-c2nc3cc4cccnc4c(Cl)c3[nH]2)cc1` as the compound, how does the pEC50 read?
A: < 4.00

Q: With `Clc1c2ncccc2cc2ncc(-c3ccccc3)nc12` as the compound, how does the pEC50 read?
A: < 4.00

Tested on: Human alphaherpesvirus 1
Assay: Antiviral activity against Human herpesvirus 1 strain KOS infected in african green monkey Vero 76 cells assessed as reduction of virus-induced plaque formation after 3 days using crystal violet staining
Format: functional, organism-based
Conditions: Human alphaherpesvirus 1, KOS, 72 h

Q: With `Clc1c2ncccc2cc2nccnc12` as the compound, how does the pEC50 read?
A: 4.05

Q: With `CCOC(=O)C(C)c1nc2c(Cl)c3ncccc3cc2[nH]c1=O` (stereo not given) as the compound, how does the pEC50 read?
A: < 4.00

Q: With `Clc1ccc(-c2nc3cc4cccnc4cc3[nH]2)cc1Cl` as the compound, how does the pEC50 read?
A: < 4.00

Q: With `Nc1ccc(-c2nc3cc4cccnc4c(Cl)c3[nH]2)cc1` as the compound, how does the pEC50 read?
A: < 4.00

Q: With `Clc1c2ncccc2cc2ncc(-c3ccccc3)nc12` as the compound, how does the pEC50 read?
A: < 4.00

Tested on: not listed separately
Assay: Cytotoxicity against human MT4 cells after 96 hrs by MTT assay
Format: cell-based
Conditions: not given
Summary of the method: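 Exponentially growing MT-4 cells seeded at 1×10^5 cells/mL in RPMI-1640 with 10% FBS, penicillin and streptomycin. Incubated with serial compound dilutions at 37 °C, 5% CO2 for 96 h; viability by MTT. CC50 by linear regression relative to untreated controls; mean of three independent determinations.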

Q: With `Clc1c2ncccc2cc2nccnc12` as the compound, how does the CC50 at 96 h read?
A: 82 µM

Q: For `CCOC(=O)C(C)c1nc2c(Cl)c3ncccc3cc2[nH]c1=O` (stereo not given), which CC50 at 96 h is on record?
A: 11 µM

Q: With `Clc1ccc(-c2nc3cc4cccnc4cc3[nH]2)cc1Cl` as the compound, how does the CC50 at 96 h read?
A: > 100 µM

Q: With `Nc1ccc(-c2nc3cc4cccnc4c(Cl)c3[nH]2)cc1` as the compound, how does the CC50 at 96 h read?
A: 15 µM

Q: Which CC50 at 96 h does the source give for `Clc1c2ncccc2cc2ncc(-c3ccccc3)nc12` here?
A: > 100 µM

Tested on: Human immunodeficiency virus 1
Assay: Antiviral activity against HIV1 3B infected in human MT4 cells assessed as inhibition of virus-induced cytopathogenicity after 4 days by MTT assay
Format: functional, organism-based
Conditions: Human immunodeficiency virus 1, 3B, MT4, 96 h
Summary of the method: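 MT-4 cells (1×10^4 per well) were infected with HIV-1 IIIB at 100 CCID50, m.o.i. 0.01, together with serial compound dilutions. Viability was read by MTT after 4 days at 37 °C. EC50 was taken by linear regression versus untreated controls. Mean of three determinations.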

Q: With `Clc1c2ncccc2cc2nccnc12` as the compound, how does the pEC50 read?
A: < 4.09

Q: With `CCOC(=O)C(C)c1nc2c(Cl)c3ncccc3cc2[nH]c1=O` (stereo not given) as the compound, how does the pEC50 read?
A: < 4.96

Q: With `Clc1ccc(-c2nc3cc4cccnc4cc3[nH]2)cc1Cl` as the compound, how does the pEC50 read?
A: < 4.00

Q: With `Nc1ccc(-c2nc3cc4cccnc4c(Cl)c3[nH]2)cc1` as the compound, how does the pEC50 read?
A: < 4.82

Q: With `Clc1c2ncccc2cc2ncc(-c3ccccc3)nc12` as the compound, how does the pEC50 read?
A: < 4.00
